Laboratory results: ChEMBL document CHEMBL1681730, “17,20-lyase inhibitors. Part 4: design, synthesis and structure-activity relationships of naphthylmethylimidazole derivatives as novel 17,20-lyase inhibitors” (Bioorg Med Chem, 2011)

Legend:
[1] = target: T1, Steroid 17-alpha-hydroxylase/17,20 lyase (Rattus norvegicus, UniProt P11715); assay: Inhibition of 17,20 lyase activity in Sprague-Dawley rat testicular microsomes; design: species or system Testis
T1 sequence (P11715 whole entry): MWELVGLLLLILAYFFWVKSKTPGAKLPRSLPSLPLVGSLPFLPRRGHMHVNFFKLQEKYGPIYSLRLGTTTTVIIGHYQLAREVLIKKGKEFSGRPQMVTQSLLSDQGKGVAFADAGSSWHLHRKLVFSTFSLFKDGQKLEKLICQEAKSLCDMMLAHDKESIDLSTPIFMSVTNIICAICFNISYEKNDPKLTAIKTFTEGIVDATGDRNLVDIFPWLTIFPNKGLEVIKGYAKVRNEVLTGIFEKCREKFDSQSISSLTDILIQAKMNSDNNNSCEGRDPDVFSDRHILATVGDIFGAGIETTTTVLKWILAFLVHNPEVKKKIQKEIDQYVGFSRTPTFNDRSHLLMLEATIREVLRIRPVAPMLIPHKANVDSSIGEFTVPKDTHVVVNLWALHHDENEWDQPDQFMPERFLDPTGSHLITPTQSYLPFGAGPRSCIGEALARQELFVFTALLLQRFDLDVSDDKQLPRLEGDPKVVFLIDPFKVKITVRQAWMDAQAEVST
Procedure, shortened: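 Testicular microsomes from 13-week-old male SD rats (7 µg protein) in 75 mM phosphate buffer, pH 7.4, with 10 nM [1,2-3H]-17α-hydroxyprogesterone, 5 mM NADPH, and 1–1000 nM test compound (all final). Compounds were diluted in DMF and then in water. Incubation ran 15 min at 37 °C and was stopped with ethyl acetate. IC50 is the concentration that halves product formation.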

[2] = target: T2, Steroid 17-alpha-hydroxylase/17,20 lyase (Homo sapiens, UniProt P05093); assay: Inhibition of 17,20 lyase activity in human
T2 sequence (P05093 whole entry): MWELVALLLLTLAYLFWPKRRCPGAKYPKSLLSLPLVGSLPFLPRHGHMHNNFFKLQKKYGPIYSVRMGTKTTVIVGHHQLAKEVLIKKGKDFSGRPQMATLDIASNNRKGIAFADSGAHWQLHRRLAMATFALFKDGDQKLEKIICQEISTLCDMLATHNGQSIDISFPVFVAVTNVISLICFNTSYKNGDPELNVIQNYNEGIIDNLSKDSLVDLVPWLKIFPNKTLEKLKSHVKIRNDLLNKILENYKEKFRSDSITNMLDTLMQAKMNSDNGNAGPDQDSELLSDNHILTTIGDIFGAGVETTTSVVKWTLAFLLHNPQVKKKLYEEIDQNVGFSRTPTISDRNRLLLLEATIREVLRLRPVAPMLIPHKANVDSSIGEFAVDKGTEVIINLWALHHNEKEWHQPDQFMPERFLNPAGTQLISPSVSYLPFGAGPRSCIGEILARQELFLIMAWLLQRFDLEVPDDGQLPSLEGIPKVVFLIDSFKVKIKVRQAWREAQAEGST
Procedure, shortened: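 Recombinant P450c17 (0.5 pmol) with cytochrome b5 (0.5 pmol) and NADPH-P450 reductase (20.8 ng) in 75 mM phosphate pH 7.4 with 1 mM MgCl2. Substrate 10 nM [1,2-3H]-17α-hydroxypregnenolone, 5 mM NADPH, compound 1–1000 nM. Incubated 15 min at 37 °C, ethyl acetate extraction, DHEA separated from substrate by silica TLC (cyclohexane–ethyl acetate 3:2). IC50 taken as 50% reduction in product.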

[3] = target: Cytochrome P450 3A4 (Homo sapiens, UniProt P08684); assay: Inhibition of human CYP3A4; format: ADME
Sequence of Cytochrome P450 3A4 (P08684 whole entry): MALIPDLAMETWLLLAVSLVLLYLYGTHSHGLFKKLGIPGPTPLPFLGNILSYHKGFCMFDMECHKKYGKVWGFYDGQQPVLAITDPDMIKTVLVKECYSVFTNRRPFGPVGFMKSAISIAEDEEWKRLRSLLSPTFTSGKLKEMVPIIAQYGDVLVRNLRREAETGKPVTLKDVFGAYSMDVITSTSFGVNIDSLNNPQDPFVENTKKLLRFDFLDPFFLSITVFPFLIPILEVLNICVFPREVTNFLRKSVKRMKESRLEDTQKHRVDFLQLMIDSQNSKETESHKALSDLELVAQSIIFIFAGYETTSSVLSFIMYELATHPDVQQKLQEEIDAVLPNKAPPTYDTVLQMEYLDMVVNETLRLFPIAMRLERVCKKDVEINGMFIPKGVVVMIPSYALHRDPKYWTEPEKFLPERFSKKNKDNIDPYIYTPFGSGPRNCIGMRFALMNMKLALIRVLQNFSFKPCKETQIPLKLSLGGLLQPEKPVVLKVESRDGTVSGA

[4] = organism: Homo sapiens; assay: Ratio of IC50 for human CYP3A4 to IC50 for human 17,20-lyase
Procedure, shortened: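 Two assays. Human 17,20-lyase: recombinant P450c17 (0.5 pmol) with cytochrome b5 and NADPH-P450 reductase, 10 nM [1,2-3H]-17α-hydroxypregnenolone, 5 mM NADPH, 1 mM MgCl2, pH 7.4 phosphate, 1–1000 nM compound, 15 min at 37 °C. DHEA separated by TLC, IC50 calculated. CYP3A4: recombinant enzyme, 100 μM testosterone, NADPH-regenerating system, 30 min at 37 °C, 6-hydroxytestosterone measured by HPLC.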

[5] = target: T3, Cytochrome P450c11B3 (Rattus norvegicus, UniProt Q64546); assay: Inhibition of 11-hydroxylase activity in Sprague-Dawley rat adrenal gland; format: tissue-based
T3 sequence (Q64546 whole entry): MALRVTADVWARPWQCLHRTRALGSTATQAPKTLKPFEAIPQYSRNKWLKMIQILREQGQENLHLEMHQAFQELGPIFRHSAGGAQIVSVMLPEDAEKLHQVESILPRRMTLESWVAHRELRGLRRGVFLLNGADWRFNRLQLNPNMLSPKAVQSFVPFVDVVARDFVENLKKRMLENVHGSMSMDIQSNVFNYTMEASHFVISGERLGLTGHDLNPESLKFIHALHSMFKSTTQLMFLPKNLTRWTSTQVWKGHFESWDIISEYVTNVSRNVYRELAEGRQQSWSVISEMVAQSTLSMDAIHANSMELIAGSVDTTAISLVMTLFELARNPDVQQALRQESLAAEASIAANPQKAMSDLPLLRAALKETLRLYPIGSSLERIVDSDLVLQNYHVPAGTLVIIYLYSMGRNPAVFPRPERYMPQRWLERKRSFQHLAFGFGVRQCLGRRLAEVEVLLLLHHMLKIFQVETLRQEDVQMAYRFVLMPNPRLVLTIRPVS
Procedure, shortened: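 Mitochondrial fraction from SD rat adrenal glands, 4 µg protein, in 200 mM mannitol, 4.5 mM HEPES, 2.3 mM K phosphate pH 7.4, 0.1 mM EDTA, 0.03% BSA, 4.5 mM NADPH, 11 mM CaCl2. Substrate 10 nM [1,2-3H]-11-deoxycortisol. Test compound 1–1000 nM, diluted in DMF. Incubated 30 min at 37 °C, stopped with ethyl acetate. Final concentrations.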

[6] = test system: Cynomolgus monkey; assay: Antiandrogenic activity in cynomolgus monkey assessed as reduction serum testosterone level at 1 mg/kg, po at 4 hrs (reference value: 89.1 +/- 15.6%); format: functional, Macaca fascicularis; design: scale not given: the % may be the effect or the level left
[7] = test system: Cynomolgus monkey; assay: Antiandrogenic activity in cynomolgus monkey assessed as reduction serum testosterone level at 1 mg/kg, po at 8 hrs (reference value: 68.5 +/- 27.3%); format: functional, Macaca fascicularis; design: scale not given: the % may be the effect or the level left
[8] = test system: Cynomolgus monkey; assay: Antiandrogenic activity in cynomolgus monkey assessed as reduction serum DHEA level at 1 mg/kg, po at 4 hrs (reference value: 105.7 +/- 4.2%); format: functional, Macaca fascicularis; design: scale not given: the % may be the effect or the level left
Procedure, shortened: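 Adult male cynomolgus monkeys (23 ± 2 °C, 12:12 h light/dark) given a single oral 1 mg/kg dose as a suspension in 0.5% methylcellulose. Serum collected just before dosing and at 4 and 8 h, stored at −30 °C, and assayed by RIA. Values expressed as % of the 0 h level, mean ± SD, n = 3. Dunnett test against vehicle.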

[9] = test system: Cynomolgus monkey; assay: Antiandrogenic activity in cynomolgus monkey assessed as reduction serum DHEA level at 1 mg/kg, po at 8 hrs (reference value: 38.5 +/- 18.4%); format: functional, Macaca fascicularis; design: scale not given: the % may be the effect or the level left

Structure (SMILES)	IC50 [2]	IC50 [3]	Ratio IC50 [4]	IC50 [5]	IC50 [1]	Activity [6]	Activity [7]	Activity [8]	Activity [9]
COC(=O)c1ccc2cc(C(O)(c3c[nH]cn3)C(C)C)ccc2c1 (racemic)	24 nM	1400 nM	58	–	43 nM	–	–	–	–
CC(C)[C@](O)(c1ccc2c3c(ccc2c1)C(=O)N(C)C3)c1c[nH]cn1	–	–	> 1000	–	–	13.2%	9.8%	16.8%	7.7%
CC(C)C(O)(c1ccc2cc3c(cc2c1)CN(C)C3=O)c1c[nH]cn1 (racemic)	19 nM	5400 nM	–	–	70 nM	–	–	–	–
CC(=O)Nc1ccc2cc(C(O)(c3c[nH]cn3)C(C)C)ccc2c1 (racemic)	39 nM	< 1000 nM	< 26	–	29 nM	–	–	–	–
CNC(=O)c1ccc2cc(C(O)(c3c[nH]cn3)C(C)C)ccc2c1C (racemic)	160 nM	> 10000 nM	–	–	200 nM	–	–	–	–
CC(C)NC(=O)c1ccc2cc(C(O)(c3c[nH]cn3)C(C)C)ccc2c1 (racemic)	75 nM	9300 nM	–	–	12 nM	–	–	–	–
CC(C)C(O)(c1ccc2cc(C(N)=O)ccc2c1)c1c[nH]cn1 (racemic)	30 nM	3700 nM	–	–	< 10 nM	–	–	–	–
CC(=O)c1ccc2cc(C(O)(c3c[nH]cn3)C(C)C)ccc2c1 (racemic)	28 nM	1400 nM	50	–	14 nM	–	–	–	–
CNC(=O)c1cc2ccc(C(O)(c3c[nH]cn3)C(C)C)cc2cc1C (racemic)	39 nM	3600 nM	–	–	12 nM	–	–	–	–

The next lines start with results.

IC50 [2]	IC50 [3]	Ratio IC50 [4]	IC50 [5]	Structure (SMILES)	IC50 [1]	Activity [6]	Activity [7]	Activity [8]	Activity [9]
38 nM	3400 nM	–	–	CCCNC(=O)c1ccc2cc(C(O)(c3cnc[nH]3)C(C)C)ccc2c1 (racemic)	13 nM	–	–	–	–
46 nM	5700 nM	–	–	CCNC(=O)c1ccc2cc(C(O)(c3c[nH]cn3)C(C)C)ccc2c1 (racemic)	11 nM	–	–	–	–
15 nM	> 10000 nM	–	13 nM	CC(C)C(O)(c1ccc2c3c(ccc2c1)C(=O)NC3)c1c[nH]cn1 (single isomer, unassigned; (-))	–	–	–	–	–
200 nM	> 10000 nM	–	–	CNC(=O)c1ccc2cc(C(O)(c3cnc[nH]3)C(C)C)ccc2c1Cl (racemic)	91 nM	–	–	–	–
36 nM	–	–	–	CC(C)C(O)(c1ccc2cc3c(cc2c1)CNC3=O)c1c[nH]cn1 (racemic)	–	–	–	–	–
36 nM	< 1000 nM	< 28	–	CNC(=O)Nc1ccc2cc(C(O)(c3c[nH]cn3)C(C)C)ccc2c1 (racemic)	11 nM	–	–	–	–
16 nM	3600 nM	225	–	CNC(=O)c1ccc2cc(C(O)(c3c[nH]cn3)C(C)C)ccc2c1 (racemic)	6 nM	–	–	–	–
60 nM	7400 nM	–	220 nM	CC(C)C(O)(c1ccc2c3c(ccc2c1)C(=O)NC3)c1c[nH]cn1 (stereo in doubt; (+)-27a)	180 nM	–	–	–	–
22 nM	–	–	–	CC(C)C(O)(c1ccc2c3c(ccc2c1)C(=O)N(C)C3)c1c[nH]cn1 (racemic)	–	–	–	–	–
28 nM	< 1000 nM	< 36	–	COc1ccc2cc([C@](O)(c3c[nH]cn3)C(C)C)ccc2c1	21 nM	–	–	–	–
18 nM	6700 nM	–	–	CC(C)C(O)(c1ccc2c3c(ccc2c1)C(=O)NC3)c1c[nH]cn1 (racemic)	–	–	–	–	–
270 nM	> 10000 nM	–	> 1000 nM	CC(C)[C@@](O)(c1ccc2c3c(ccc2c1)C(=O)N(C)C3)c1cnc[nH]1	110 nM	–	–	–	–
